Drawing on ChEMBL document CHEMBL1145212, “Fluorinated diaryl sulfides as serotonin transporter ligands: synthesis, structure-activity relationship study, and in vivo evaluation of fluorine-18-labeled compounds as PET imaging agents” (J Med Chem, 2005), this text covers Ki for two compounds.

Holding throughout (assay type): cell-based
In experiment [1] the target is Sodium-dependent serotonin transporter (Homo sapiens, UniProt P31645). Nature of the experiment: In vitro displacement of [3H]paroxetine from human serotonin transporter expressed in HEK293 cells. (In general: Loss of bound radioactivity is the signal in a displacement assay; it reports binding, not function.)
Experiment [2] addresses Sodium-dependent noradrenaline transporter (Homo sapiens, UniProt P23975). The experiment in a line: In vitro displacement of [3H]nisoxetine from human norepinephrine transporter expressed in HEK293 cells. The procedure, abridged:
(§1)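 Competitive binding using cloned human transporters expressed in HEK-293 cells. NET was labelled with [³H]nisoxetine and DAT with [³H]GBR12935, following a previously published procedure.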

In experiment [3] the target is Sodium-dependent dopamine transporter (Homo sapiens, UniProt Q01959). The experiment in a line: In vitro displacement of [3H]GBR-12935 from human dopamine transporter expressed in HEK293 cells. The method, boiled down: as §1
Chain of Sodium-dependent dopamine transporter (Q01959 whole entry): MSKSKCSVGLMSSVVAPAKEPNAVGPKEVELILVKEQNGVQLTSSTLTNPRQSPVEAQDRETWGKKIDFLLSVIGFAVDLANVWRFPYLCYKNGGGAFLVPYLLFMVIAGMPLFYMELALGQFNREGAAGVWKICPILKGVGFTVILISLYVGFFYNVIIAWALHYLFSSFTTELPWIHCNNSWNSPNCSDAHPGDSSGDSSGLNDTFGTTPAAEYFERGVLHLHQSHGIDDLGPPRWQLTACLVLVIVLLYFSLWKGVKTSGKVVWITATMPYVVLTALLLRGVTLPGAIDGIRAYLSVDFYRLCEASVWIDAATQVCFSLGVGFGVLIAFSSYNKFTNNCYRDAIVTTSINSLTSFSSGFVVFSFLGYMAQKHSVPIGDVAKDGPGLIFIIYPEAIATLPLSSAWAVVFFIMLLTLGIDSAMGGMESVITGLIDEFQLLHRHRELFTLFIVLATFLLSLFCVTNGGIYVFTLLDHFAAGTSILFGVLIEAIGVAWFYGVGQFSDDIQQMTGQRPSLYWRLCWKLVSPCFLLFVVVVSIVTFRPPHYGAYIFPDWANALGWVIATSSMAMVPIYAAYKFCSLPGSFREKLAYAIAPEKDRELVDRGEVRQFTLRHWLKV

Chain of Sodium-dependent noradrenaline transporter (P23975 whole entry): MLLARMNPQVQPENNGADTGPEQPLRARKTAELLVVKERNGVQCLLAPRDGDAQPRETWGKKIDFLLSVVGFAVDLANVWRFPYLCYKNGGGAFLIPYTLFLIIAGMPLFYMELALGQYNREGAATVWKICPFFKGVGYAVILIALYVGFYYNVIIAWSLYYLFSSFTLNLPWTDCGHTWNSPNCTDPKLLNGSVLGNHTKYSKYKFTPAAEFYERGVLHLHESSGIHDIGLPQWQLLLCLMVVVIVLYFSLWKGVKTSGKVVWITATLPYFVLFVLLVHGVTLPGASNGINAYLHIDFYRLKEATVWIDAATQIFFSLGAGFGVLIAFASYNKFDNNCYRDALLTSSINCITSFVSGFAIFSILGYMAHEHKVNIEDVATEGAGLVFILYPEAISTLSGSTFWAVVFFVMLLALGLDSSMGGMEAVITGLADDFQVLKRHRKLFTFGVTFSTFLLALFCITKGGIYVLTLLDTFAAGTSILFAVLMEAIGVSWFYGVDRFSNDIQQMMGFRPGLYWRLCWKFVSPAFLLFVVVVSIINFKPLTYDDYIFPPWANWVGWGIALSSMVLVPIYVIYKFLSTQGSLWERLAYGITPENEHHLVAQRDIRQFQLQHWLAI
Chain of Sodium-dependent serotonin transporter (P31645 whole entry): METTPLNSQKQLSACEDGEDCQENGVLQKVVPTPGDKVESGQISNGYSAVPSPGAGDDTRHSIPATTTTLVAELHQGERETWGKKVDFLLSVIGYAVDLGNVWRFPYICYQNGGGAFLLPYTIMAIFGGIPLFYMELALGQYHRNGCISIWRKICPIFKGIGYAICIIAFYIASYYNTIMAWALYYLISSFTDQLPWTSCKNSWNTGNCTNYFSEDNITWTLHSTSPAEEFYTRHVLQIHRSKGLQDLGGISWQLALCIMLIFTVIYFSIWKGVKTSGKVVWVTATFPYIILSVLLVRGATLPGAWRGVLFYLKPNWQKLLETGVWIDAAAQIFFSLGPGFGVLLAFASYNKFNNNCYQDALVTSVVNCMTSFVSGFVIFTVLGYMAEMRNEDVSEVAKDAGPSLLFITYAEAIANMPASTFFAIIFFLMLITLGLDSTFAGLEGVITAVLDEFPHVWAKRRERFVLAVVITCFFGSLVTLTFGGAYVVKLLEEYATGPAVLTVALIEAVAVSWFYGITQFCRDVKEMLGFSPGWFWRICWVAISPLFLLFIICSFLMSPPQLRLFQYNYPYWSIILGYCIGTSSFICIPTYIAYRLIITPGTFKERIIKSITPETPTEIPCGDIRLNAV

As for `Cc1ccc(Sc2ccccc2CN)c(N)c1`, the results for the inhibition constant Ki in experiment [1], in experiment [2] and in experiment [3] were 0.03 µM, 4.44 µM and 5.3 µM, respectively.

`CCNCc1ccccc1Sc1ccc(C)cc1N`: the inhibition constant Ki stood at 7.55 µM in experiment [2] and 2.12 µM in experiment [3].

For orientation: Ki means a dissociation constant, usually derived from enzyme kinetics or from competition with a known ligand. High values mean weaker binding, low ones tighter binding.
